This assay has as its system HEp-2 RSV Long CPE inhibition, luminescence. The experiment in a line: antiviral protection of cells from RSV – synthesized compounds, set 12, CPE, dose response (AID 540337). In outline: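 test system = RSV Long-infected HEp-2 cells | read-out basis = % CPE inhibition scaled to virus-only and uninfected wells, IC50 | compound = 50–0.39 µM, 2-fold steps, 0.5% DMSO | repeats = triplicate | control set = cell-only and virus-only wells | also added = RSV Long, MOI 0.45 | schedule = 6 d at 37 °C | technique = luminescence-based measure of virus-induced cytopathic effect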

Activity calls are given as the source filed them.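 The calls were made as follows: active = at least 50% inhibition of virus-induced cell damage; inactive = the rest.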 Bounds are passed on as bounds.

In the case of `COCCCNC(=O)c1ccc(Cn2c(=O)c3ccccc3n(Cc3cccnc3)c2=O)cc1`, the IC50 was > 50 µM (inactive).

As to `COCCCNC(=O)c1ccc(Cn2c(=O)c3ccccc3n(CCc3ccc(C(F)(F)F)cc3)c2=O)cc1`, the IC50 is > 50 µM (inactive).

With `COCCCNC(=O)c1ccc(Cn2c(=O)c3ccccc3n(CCc3ccc(Br)cc3)c2=O)cc1`, the IC50 was > 50 µM (inactive).

As for `COCCCNC(=O)c1ccc(Cn2c(=O)c3ccccc3n(CC3CCCCC3)c2=O)cc1`, the IC50 was > 50 µM (inactive).

In the case of `COCCCNC(=O)c1ccc(Cn2c(=O)c3ccccc3n(Cc3ccc(C)cc3)c2=O)cc1`, the IC50 is 2.5 µM.

For `COCCCNC(=O)c1ccc(Cn2c(=O)c3ccccc3n(Cc3ccccn3)c2=O)cc1`, the IC50 is > 50 µM (inactive).

For `COCCCNC(=O)c1ccc(Cn2c(=O)c3ccccc3n(CCc3ccc(C)cc3)c2=O)cc1`, the IC50 is > 50 µM (inactive).

For the origin of these results see PubChem BioAssay AID540337 (Southern Research Specialized Biocontainment Screening …, 2011).
